Measured values taken from paper PMC7332231 (Journal of the American Chemical Society, 2020).

Key:
[1] = target: glutathione S-transferase Pi (GSTP1) (Homo sapiens, UniProt P09211); test: GSH substrate assay in recombinant GSTP1 lysates; assay type: biochemical
DPP3 = target: T1, DPP3 (Homo sapiens, UniProt Q9NY33); test: peptidase substrate assay; assay type: biochemical
T1 sequence (Q9NY33 2-737): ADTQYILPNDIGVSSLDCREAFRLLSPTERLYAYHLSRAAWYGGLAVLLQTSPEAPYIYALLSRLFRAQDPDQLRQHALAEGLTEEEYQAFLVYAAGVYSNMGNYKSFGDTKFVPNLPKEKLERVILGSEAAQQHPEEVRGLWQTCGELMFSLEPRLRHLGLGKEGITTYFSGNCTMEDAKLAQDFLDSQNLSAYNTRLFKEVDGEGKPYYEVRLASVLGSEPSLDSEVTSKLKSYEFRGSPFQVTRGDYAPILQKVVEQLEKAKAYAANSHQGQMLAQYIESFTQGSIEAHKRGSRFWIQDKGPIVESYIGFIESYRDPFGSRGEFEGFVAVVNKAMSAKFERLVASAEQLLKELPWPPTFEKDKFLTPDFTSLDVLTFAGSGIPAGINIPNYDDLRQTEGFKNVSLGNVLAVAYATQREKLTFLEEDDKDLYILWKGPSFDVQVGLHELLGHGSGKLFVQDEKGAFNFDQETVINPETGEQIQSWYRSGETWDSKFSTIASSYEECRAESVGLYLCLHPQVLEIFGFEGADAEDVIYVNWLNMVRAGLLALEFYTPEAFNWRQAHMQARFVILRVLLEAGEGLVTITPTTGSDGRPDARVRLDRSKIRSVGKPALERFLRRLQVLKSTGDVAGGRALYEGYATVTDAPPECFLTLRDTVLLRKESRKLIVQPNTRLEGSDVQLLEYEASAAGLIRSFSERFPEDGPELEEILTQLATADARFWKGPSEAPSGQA
Procedure, shortened: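 Purified DPP3 was exposed to test compound over a concentration series, and its catalytic activity was read by a peptidase substrate assay. IC50 was reported with 95% confidence intervals; data are mean ± s.e.m. from n = 3 biologically independent experiments. Y417 engagement was measured by quantitative chemical proteomics with the HHS-482 probe on soluble proteome from HEK293T cells expressing recombinant human DPP3 (n = 2).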

YWHAE = target: T2, YWHAE (Homo sapiens, UniProt P62258); test: competitive SILAC chemical proteomics in DM93 soluble proteome; assay type: cell-based
T2 sequence (P62258 1-255): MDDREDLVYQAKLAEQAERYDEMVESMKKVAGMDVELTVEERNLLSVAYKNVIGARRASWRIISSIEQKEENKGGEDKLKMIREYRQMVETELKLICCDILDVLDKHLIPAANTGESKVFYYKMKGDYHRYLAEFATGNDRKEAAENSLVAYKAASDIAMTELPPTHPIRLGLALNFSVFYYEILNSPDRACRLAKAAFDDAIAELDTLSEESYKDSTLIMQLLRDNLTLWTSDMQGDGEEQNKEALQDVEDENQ

glutathione S-transferase Pi (GSTP1), sequence (P09211 2-210): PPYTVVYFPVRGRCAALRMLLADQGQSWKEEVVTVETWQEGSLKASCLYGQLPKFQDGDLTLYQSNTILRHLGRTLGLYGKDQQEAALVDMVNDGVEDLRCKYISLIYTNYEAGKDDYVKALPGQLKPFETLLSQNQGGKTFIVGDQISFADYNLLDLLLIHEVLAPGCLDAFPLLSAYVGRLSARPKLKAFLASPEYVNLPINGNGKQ

Structure (SMILES): O=S(=O)(c1ccc2ccccc2c1)n1cnc(-c2ccncc2)n1 [JWB198]
- IC50 [1]: 16 µM

Structure (SMILES): COc1ccc(-c2ncn(S(=O)(=O)c3ccc(-c4ccccc4)cc3)n2)cc1 [JWB142]
- IC50 (DPP3): 17 µM
- competitive SILAC chemical proteomics in DM93 soluble proteome (50 μM) (YWHAE): > 6 SILAC ratio (SR)
